Measured values: ChEMBL document CHEMBL1146097, “Catalytic site prediction and virtual screening of cytochrome P450 2D6 substrates by consideration of water and rescoring in automated docking” (J Med Chem, 2006)

These compounds were tested against Cytochrome P450 2D6 (Homo sapiens, UniProt P10635) (assay: Inhibition of human CYP2D6 expressed in Escherichia coli JM109).
Sequence of Cytochrome P450 2D6 (P10635 whole entry): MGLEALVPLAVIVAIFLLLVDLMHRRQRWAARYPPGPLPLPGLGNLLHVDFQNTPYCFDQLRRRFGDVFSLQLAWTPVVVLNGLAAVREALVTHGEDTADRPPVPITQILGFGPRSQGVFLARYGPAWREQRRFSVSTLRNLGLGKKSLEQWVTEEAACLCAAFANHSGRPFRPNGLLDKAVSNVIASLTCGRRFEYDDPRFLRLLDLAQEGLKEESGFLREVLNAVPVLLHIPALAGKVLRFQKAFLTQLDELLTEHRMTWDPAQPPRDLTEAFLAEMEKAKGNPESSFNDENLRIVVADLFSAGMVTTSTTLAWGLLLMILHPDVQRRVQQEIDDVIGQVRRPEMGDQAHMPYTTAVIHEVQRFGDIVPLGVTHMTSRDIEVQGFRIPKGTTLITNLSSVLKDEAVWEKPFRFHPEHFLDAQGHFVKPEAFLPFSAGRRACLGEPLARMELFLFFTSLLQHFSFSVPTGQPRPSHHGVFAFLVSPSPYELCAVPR
Type: ADME
Summary of the method: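 IC50 from inhibition of CYP2D6-catalysed MAMC O-demethylation; values are means of at least three independent experiments ± standard deviation.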
`CC(Cc1ccccc1)NC1CC2c3ccccc3CCc3cccc1c32` (configuration not stated) gave an IC50 of 0.15 µM.
Work on `c1ccc(CCNCCC2c3ccccc3Sc3ccccc32)cc1` yielded an IC50 of 0.26 µM.
`CC1C2C=C(C=C3c4ccccc4CCc4ccccc43)CC1CC2` (configuration not stated) was tested, and the IC50 was 0.21 µM.
`Cc1ccc2c(c1)C(n1cccc1)c1cccnc1CC2` (configuration not stated) showed an IC50 of 40 µM.
For `CCCCCCCCCCCc1cccn1C1c2ccccc2CCc2ccccc21`, the IC50 was 5.8 µM.
Compound `C[N+]1(C)C2CCC1CC(OC1c3ccccc3C=Cc3ccccc31)C2` (configuration not stated) has an IC50 of 60 µM.
`Nc1ccccc1-c1nc(N)c2ccccc2n1` showed an IC50 of 169 µM.
In the case of `O=C1c2ccccc2C(O)C1C1c2ccccc2C=Cc2ccccc21` (configuration not stated), the IC50 is reported as 60 µM.
For `CN(C)CCC1(O)c2ccccc2CCc2ccc3ccccc3c21` (configuration not stated), the IC50 was 0.06 µM.
With `Cn1ccnc1C(O)C=C(c1ccccc1)c1ccccc1` (configuration not stated) the IC50 was 15 µM.
In the case of `CCC(=O)O/N=C1\c2ccccc2CCc2ncccc21`, the IC50 is reported as > 400 µM.
`C(=C1c2ccccc2CCc2ccccc21)c1ccccc1` was tested, and the IC50 was > 200 µM.
Work on `CCc1ccccc1C1(Br)C(=O)c2ccccc2C1=O` yielded an IC50 of 83 µM.
With `Fc1ccc(C(OCCN2CCC(CCCc3ccccc3)CC2)c2ccc(F)cc2)cc1` the IC50 was 1.21 µM.
In the case of `Oc1ccccc1/C=N/c1ccccc1` [2-((PHENYLIMINO)METHYL)PHENOL], the IC50 is reported as > 1000 µM.
Compound `COc1ccc2c(c1)[C@]13CCCC[C@@H]1[C@H](C2)N(C)CC3` [DEXTROMETHORPHAN] has an IC50 of 3.4 µM.
`CCC(c1ccccc1)c1c(O)c2ccccc2oc1=O` (configuration not stated) [PHENPROCOUMON] gave an IC50 of 528 µM.
